Activity calls are given as the source filed them.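 The calls were made as follows, unless noted: active = Her2 level under about 52% in both replicate screens, with viability over 70% of control (limit read from the data); inconclusive = Her2 under the limit in one screen only, or viability under 70%; inactive = Her2 level above the set limit.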
Legend:
[1] = Her2 expression decrease, cell viability multiplex – SKBR3 breast tumor cells, AlphaScreen, ATP viability, primary screen (AID 461); details: SKBR3 Her2 protein level, 18-24 h, measured here: SKBR3 viability, ATP luminescence, at 10 µM;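 as to Her2 level: lower value means less Her2 protein in the cells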;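 as to viability: percent of carrier control wells set as 100% viability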
[2] = molecular target: Receptor tyrosine-protein kinase erbB-2 (Homo sapiens) (UniProt P04626); assay: as above; details: 18-24 h, at 10 µM, stronger effect = lower value
[3] = reduced viability of SK-BR-3 breast cancer cells – cell-based, 24 h, human, pilot screen (AID 572;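 active = viability at or below 10% of carrier control in both of two separate runs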;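 also: compound exposure lasted between 18 and 24 h rather than exactly 24 h; 100% = carrier-treated control wells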); details: SK-BR-3 viability, CellTiter-Glo luminescence, at 10 µM, stronger effect = lower value
[4] = HUVEC growth inhibition – cell-based, human, primary screen (AID 575;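 active = viability at or below 30% in both replicate assays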;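 also: 100% = median of untreated cell wells with 0.1% DMSO on each plate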); details: HUVEC proliferation, CellTiter-Glo luminescence, 72 h; at 10 µM; stronger effect = lower value
Summary of the method: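 Assay system: Primary human umbilical vein endothelial cells | Quantity: 1250 cells per well | Medium: Supplemented EBM, 2% fetal bovine serum | Detection: CellTiter-Glo luminescence measuring cellular ATP | Read-out: % viability vs DMSO wells | Plate: Collagen-coated 384-well format | Times: 72 h exposure, 37 °C, 5% CO2, 30 min RT equilibration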

[5] = H69AR cell proliferation blockers – human, duplicate replicates, primary screen (AID 580;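 active = viability at or under a set limit in both replicates, limit being median viability minus 3 SD, cut at about 48% in these data, passing the limit was not always enough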;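 also: 100% = mean luminescence of untreated wells and 0% = no signal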); details: H69AR lung tumor cells viability, ATP luminescence, 72 h; at 10 µM; stronger effect = lower value
[6] = MRP1 drug-resistance reversers in H69AR cells – cell-based, doxorubicin co-treatment, pilot screen (AID 601;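 active = viability loss from added drug above about 55%, and viability with drug at most 40%, in both replicates, limit read from the data, passing the limit was not always enough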); details: CellTiter-Glo, 72 h, at 10 µM; for differential viability (reversal): stronger effect = higher value
[7] = yeast transport mutant growth inhibition pilot in 384-well plates, post-Golgi transport modulator project (AID 636; in the data active = inhibition above about 31%); details: absorbance 615 nm, about 18 h, stronger effect = higher value
[8] = growth suppression of yeast trafficking mutant, preliminary HTS, modulators of trafficking downstream of Golgi apparatus project, 1536-format plate, OD 615 nm (AID 637; in the data active = inhibition above about 30%); details: yeast transport mutant growth, absorbance 615 nm, 18 h; stronger effect = higher value
[9] = H69AR cells + 2 uM doxorubicin, measured here: viability with 2 uM doxorubicin, stronger effect = lower value
[10] = H69AR cells, compound alone cytotoxicity

Chain of Receptor tyrosine-protein kinase erbB-2 (Homo sapiens) (P04626 whole entry, looked up): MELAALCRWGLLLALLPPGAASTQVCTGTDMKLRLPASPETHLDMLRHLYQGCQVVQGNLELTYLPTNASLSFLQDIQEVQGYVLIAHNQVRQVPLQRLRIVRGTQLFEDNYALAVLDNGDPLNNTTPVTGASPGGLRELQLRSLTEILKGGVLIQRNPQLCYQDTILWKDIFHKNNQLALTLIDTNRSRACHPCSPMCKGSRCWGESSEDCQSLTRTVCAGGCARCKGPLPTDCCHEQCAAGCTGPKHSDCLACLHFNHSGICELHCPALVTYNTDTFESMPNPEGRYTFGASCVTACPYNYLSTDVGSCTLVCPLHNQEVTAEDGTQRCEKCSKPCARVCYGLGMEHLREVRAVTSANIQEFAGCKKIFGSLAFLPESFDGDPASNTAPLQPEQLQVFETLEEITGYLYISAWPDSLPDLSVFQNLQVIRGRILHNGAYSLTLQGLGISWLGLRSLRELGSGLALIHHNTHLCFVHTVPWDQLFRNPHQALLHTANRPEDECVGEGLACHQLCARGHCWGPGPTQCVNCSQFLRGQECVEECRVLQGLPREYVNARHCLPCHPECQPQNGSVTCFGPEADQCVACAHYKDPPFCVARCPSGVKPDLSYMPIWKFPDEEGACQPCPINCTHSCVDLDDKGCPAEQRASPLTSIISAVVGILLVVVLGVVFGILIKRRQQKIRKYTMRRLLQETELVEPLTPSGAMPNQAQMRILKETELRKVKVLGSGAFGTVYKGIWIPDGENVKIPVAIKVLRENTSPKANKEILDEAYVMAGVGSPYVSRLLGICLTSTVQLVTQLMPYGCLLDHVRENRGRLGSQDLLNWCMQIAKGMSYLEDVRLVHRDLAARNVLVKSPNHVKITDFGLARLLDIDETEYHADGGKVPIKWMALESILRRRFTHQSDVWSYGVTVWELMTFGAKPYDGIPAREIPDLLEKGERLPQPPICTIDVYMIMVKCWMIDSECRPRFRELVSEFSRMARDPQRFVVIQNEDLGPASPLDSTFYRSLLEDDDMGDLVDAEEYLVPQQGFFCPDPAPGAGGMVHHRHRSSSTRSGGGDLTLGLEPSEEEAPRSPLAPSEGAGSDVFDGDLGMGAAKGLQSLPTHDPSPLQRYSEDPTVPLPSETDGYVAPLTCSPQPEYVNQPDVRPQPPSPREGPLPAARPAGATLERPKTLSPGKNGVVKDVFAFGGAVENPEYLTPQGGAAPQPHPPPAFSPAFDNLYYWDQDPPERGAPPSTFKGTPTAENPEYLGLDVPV

Structure (SMILES)	viability [1]	Her2 level [2]	viability [3]	viability [4]	viability [5]	differential viability (reversal) ([6]; H69AR cells + 2 uM doxorubicin)	viability [6, 9]	viability [6, 10]	inhibition [7]	inhibition [8]
CN(C)C(=O)CN(c1ccc(F)c(Cl)c1)S(C)(=O)=O	101%	111% (inactive)	101% (inactive)	92.7% (inactive)	90.8% (inactive)	-10.3% (inactive)	101%	90.8%	-2.11% (inactive)	-7.05% (inactive)
O=C(Nc1ccc(Br)cc1F)c1sccc1-n1cccc1	87.5%	72.5% (inactive)	87.5% (inactive)	93.5% (inactive)	83.1% (inactive)	1.42% (inactive)	81.7%	83.1%	-5.66% (inactive)	-8.67% (inactive)
Cc1nc2sc(C(c3ccc(Br)cc3)N3CC(C)OC(C)C3)c(O)n2n1 (stereo not given)	80%	112% (inactive)	80% (inactive)	109% (inactive)	105% (inactive)	15.2% (inactive)	90.2%	105%	-2.21% (inactive)	-3.44% (inactive)
C/C(N)=C(/C#N)C(=O)CSc1nnc(Nc2cccc(C)c2)s1	114%	79% (inactive)	114% (inactive)	77.5% (inactive)	83.8% (inactive)	7.75% (inactive)	76%	83.8%	-2% (inactive)	0.65% (inactive)
CCOc1ccc(C(=O)N2CCC(C(=O)c3ccc4c(c3)OCCO4)CC2)cc1	84.5%	79.5% (inactive)	84.5% (inactive)	77.8% (inactive)	86.3% (inactive)	0.19% (inactive)	86.1%	86.3%	-4.61% (inactive)	-6.91% (inactive)
Cc1nn(-c2ccccc2)c2sc(C(=O)N3CCOCC3)cc12	88.5%	84.5% (inactive)	88.5% (inactive)	71.9% (inactive)	87.3% (inactive)	-2.3% (inactive)	89.6%	87.3%	-6% (inactive)	-0.48% (inactive)
CCCN(CCC)C(=O)C1CCN(c2cc(C)nc3c(-c4ccc(OC)c(OC)c4)c(C)nn23)CC1	81.5%	88% (inactive)	81.5% (inactive)	58.1% (inactive)	69.1% (inactive)	44% (inactive)	25%	69.1%	-0.13% (inactive)	-5.08% (inactive)
COc1ccc(-c2nnc(SCC(=O)N3CCCCC3)o2)cc1OC	104%	104% (inactive)	104% (inactive)	88.7% (inactive)	97.5% (inactive)	5.33% (inactive)	92.1%	97.5%	-2.93% (inactive)	-5.9% (inactive)
Cc1nc(N2CCC(C)CC2)c2c(C)c(C(=O)O)sc2n1	100%	77% (inactive)	100% (inactive)	74.2% (inactive)	84.9% (inactive)	3.62% (inactive)	81.3%	84.9%	-4.74% (inactive)	-6.33% (inactive)
COc1ccccc1-c1nnc(SCc2ccccn2)n1C	94%	107% (inactive)	94% (inactive)	113% (inactive)	80.6% (inactive)	-10.8% (inactive)	91.4%	80.6%	7.53% (inactive)	9.37% (inactive)
CCOc1ccc(C2CC(c3cccc(C)c3)n3ncnc3N2)cc1 (stereo not given)	101%	100% (inactive)	101% (inactive)	94% (inactive)	111% (inactive)	18% (inactive)	93.1%	111%	1.41% (inactive)	-3% (inactive)
Cn1cc(CC(=O)Nc2cccc(C#N)c2)c2ccccc21	101%	87.5% (inactive)	101% (inactive)	97.7% (inactive)	104% (inactive)	12.6% (inactive)	91.7%	104%	-4.61% (inactive)	-2.22% (inactive)
CCN(CC)c1ccc2cc(NC(=O)CCC(=O)O)c(=O)oc2c1	89%	99% (inactive)	89% (inactive)	81.1% (inactive)	95.7% (inactive)	-12.2% (inactive)	108%	95.7%	-2.13% (inactive)	-5.32% (inactive)
CN(C1CCCCC1)S(=O)(=O)c1ccc(NC(=O)c2ccco2)cc1	91.5%	91.5% (inactive)	91.5% (inactive)	80.4% (inactive)	99.3% (inactive)	4.14% (inactive)	95.1%	99.3%	-5.26% (inactive)	-0.67% (inactive)
O=C(Nc1ccc(OC(=O)c2ccco2)cc1)c1ccco1	96.5%	99.5% (inactive)	96.5% (inactive)	103% (inactive)	85.3% (inactive)	-10.4% (inactive)	95.7%	85.3%	-5.73% (inactive)	-10.5% (inactive)
Cc1cccc(-c2nnn(CC/C(N)=N/O)n2)c1	85%	84.5% (inactive)	85% (inactive)	85.3% (inactive)	104% (inactive)	-1.3% (inactive)	105%	104%	-2.53% (inactive)	-0.16% (inactive)
COc1ccc(N(C(=O)c2ccco2)C(C(=O)NC2CCCC2)c2ccc(N(C)C)cc2)cc1OC (stereo not given)	100%	123% (inactive)	100% (inactive)	91.2% (inactive)	90% (inactive)	-14.6% (inactive)	105%	90%	-1.3% (inactive)	-8.5% (inactive)
COc1ccccc1OCCOc1ccccc1/C=N/n1cnnc1	81.5%	104% (inactive)	81.5% (inactive)	96.4% (inactive)	70.9% (inactive)	-22.5% (inactive)	93.5%	70.9%	1.28% (inactive)	-5% (inactive)
CCC(=O)c1ccc(OC(=O)c2ccc(Br)o2)cc1	102%	78.5% (inactive)	102% (inactive)	98% (inactive)	108% (inactive)	8.45% (inactive)	99.9%	108%	-4.67% (inactive)	8.2% (inactive)
Cc1c(/C(O)=C2/C(=O)C(=O)N(CCN3CCOCC3)C2c2cccnc2)cnn1-c1ccccc1 (stereo not given)	85.5%	108% (inactive)	85.5% (inactive)	110% (inactive)	91.5% (inactive)	9.19% (inactive)	82.3%	91.5%	1.45% (inactive)	-1.09% (inactive)
C=CCn1c(-c2ccccc2)c[nH]c1=S	91%	92.5% (inactive)	91% (inactive)	114% (inactive)	99.9% (inactive)	22.4% (inactive)	77.5%	99.9%	-5.84% (inactive)	0.16% (inactive)
CCCN1C=CC(=C2C(=O)c3ccccc3C2=O)C=C1	88%	123% (inactive)	88% (inactive)	42.9% (inactive)	40.8% (active)	-3% (inactive)	43.8%	40.8%	-1.92% (inactive)	1% (inactive)
CCCNC(=O)NC(C(=O)OC)C12CC3CC(CC(C3)C1)C2 (stereo not given)	101%	76.5% (inactive)	101% (inactive)	80.4% (inactive)	102% (inactive)	10.1% (inactive)	91.6%	102%	-5% (inactive)	-1.5% (inactive)
CC(C)[C@H](NC(=O)OC(C)(C)C)c1nnc(SCc2cccc(F)c2)o1	90%	120% (inactive)	90% (inactive)	107% (inactive)	96.4% (inactive)	-1.12% (inactive)	97.5%	96.4%	0.13% (inactive)	0% (inactive)
O=C(c1ccc(COc2c(F)c(F)c(F)c(F)c2F)o1)N1CCOCC1	111%	98.5% (inactive)	111% (inactive)	100% (inactive)	88% (inactive)	7.68% (inactive)	80.3%	88%	-5.81% (inactive)	6.98% (inactive)
COc1ccc(C(=O)NCCCCCC(=O)O)cc1OC	125%	99% (inactive)	125% (inactive)	90.5% (inactive)	92.2% (inactive)	-8.78% (inactive)	101%	92.2%	-7.24% (inactive)	-3.33% (inactive)
Cc1ccc(S(=O)(=O)Nc2cc(C(=O)O)ccc2N2CCCCC2)cc1	112%	112% (inactive)	112% (inactive)	101% (inactive)	85.6% (inactive)	-1.99% (inactive)	87.6%	85.6%	-5.97% (inactive)	6.07% (inactive)
Cc1ccc(Nc2nc(CSc3nnnn3C)cs2)cc1	101%	96% (inactive)	101% (inactive)	95.3% (inactive)	113% (inactive)	25.7% (inactive)	87.4%	113%	-7.24% (inactive)	-1.45% (inactive)

From PubChem BioAssay
